From ChEMBL document CHEMBL2176968, “Identification of less lipophilic riminophenazine derivatives for the treatment of drug-resistant tuberculosis” (J Med Chem, 2012)
Converted amounts (≈) assume the structure as drawn.

Experiments:
[1] = Selectivity index, ratio of IC50 for african green monkey Vero cells to MIC for Mycobacterium tuberculosis H37Rv ATCC 27294; format: functional
Vero = assay: Cytotoxicity against african green monkey Vero cells after 48 hrs by MTT assay; format: cell-based; settings: Chlorocebus sabaeus
Summary of the method: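 Vero cells were exposed to compound. The IC50 was taken as the concentration inhibiting 50% of growth relative to an untreated control.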

[2] = system: Mycobacterium tuberculosis; assay: Antimycobacterial activity against Mycobacterium tuberculosis H37Rv ATCC 27294 after 7 days by microplate Alamar blue assay; format: functional; settings: H37Rv ATCC 27294, 168 h
Summary of the method: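 Run in 96-well plates against M. tuberculosis H37Rv using the Alamar Blue read-out. The MIC was taken as the lowest concentration giving >90% growth inhibition.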

Mus musculus = assay: Acute toxicity in mouse assessed as survival at 500 mg/kg, po measured for 7 days; format: organism-based; set-up: dose 500 mg/kg, route oral; settings: in vivo, 168 h
Summary of the method: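 Mice given one oral dose of 500 mg/kg, then observed for 7 days. The number of surviving mice was recorded.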

| Compound | Selectivity Index [1] | IC50 (Vero) [µg/mL] | MIC [2] [µg/mL] | Activity (Mus musculus) |
| --- | --- | --- | --- | --- |
| Cc1ccc(Nc2cc3nc4ccccc4n(-c4ccc(C(F)(F)F)cc4)c-3c/c2=N\C2CCOCC2)cn1 | 1098 | 35.1 (≈ 66.3 µM) | 0.032 (≈ 0.0604 µM) |  |
| COC1CCC(/N=c2\cc3n(-c4ccc(C(F)(F)F)cc4)c4ccccc4nc-3cc2Nc2ccc(C)nc2)CC1 (stereo not drawn) | 2089 | 33.4 (≈ 60 µM) | 0.016 (≈ 0.0287 µM) |  |
| COc1ncccc1Nc1cc2nc3ccccc3n(-c3ccc(Br)cc3)c-2c/c1=N\C(C)C | 1306 | > 64 | 0.049 (≈ 0.0953 µM) |  |
| COc1ncccc1Nc1cc2nc3ccccc3n(-c3ccc(Br)cc3)c-2c/c1=N\C1CCC(OC)CC1 (stereo not drawn) | 2065 | > 64 | 0.031 (≈ 0.053 µM) | Non-toxic |
| Cc1ncccc1Nc1cc2nc3ccccc3n(-c3ccc(Br)cc3)c-2c/c1=N\C(C)C | 635 | 39.4 (≈ 79 µM) | 0.062 (≈ 0.124 µM) |  |
| COC1CCC(/N=c2\cc3n(-c4ccc(Br)cc4)c4ccccc4nc-3cc2Nc2cccnc2C)CC1 (stereo not drawn) | 2788 | 41.8 (≈ 73.6 µM) | 0.015 (≈ 0.0264 µM) | Toxic |
| Cc1ccc(Nc2cc3nc4ccccc4n(-c4ccc(Br)cc4)c-3c/c2=N\C(C)C)cn1 | 64 | 3.12 (≈ 6.26 µM) | 0.049 (≈ 0.0983 µM) |  |
| Cc1ccc(Nc2cc3nc4ccccc4n(-c4ccc(Br)cc4)c-3c/c2=N\C2CCOCC2)cn1 | 493 | 21.7 (≈ 40.2 µM) | 0.044 (≈ 0.0814 µM) |  |
| COC1CCC(/N=c2\cc3n(-c4ccc(Br)cc4)c4ccccc4nc-3cc2Nc2ccc(C)nc2)CC1 (stereo not drawn) | 409 | 39.7 (≈ 69.8 µM) | 0.097 (≈ 0.171 µM) |  |
| COc1ncccc1Nc1cc2nc3ccccc3n(-c3ccc(OC(F)(F)F)cc3)c-2c/c1=N\C(C)C | 2286 | > 64 | 0.028 (≈ 0.0539 µM) |  |
| COc1ncccc1Nc1cc2nc3ccccc3n(-c3ccc(OC(F)(F)F)cc3)c-2c/c1=N\C1CCOCC1 | 4000 | > 64 | 0.016 (≈ 0.0285 µM) |  |
| Fc1ccc(-n2c3c/c(=N\CCN4CCOCC4)c(Nc4cccnc4)cc-3nc3ccccc32)cc1 | 30 | 15.1 (≈ 30.5 µM) | 0.5 (≈ 1.01 µM) |  |
| FC(F)(F)Oc1ccc(-n2c3c/c(=N\C4CCOCC4)c(Nc4cccnc4)cc-3nc3ccccc32)cc1 | 2133 | > 64 | 0.03 (≈ 0.0564 µM) |  |
| COC1CCC(/N=c2\cc3n(-c4ccc(OC(F)(F)F)cc4)c4ccccc4nc-3cc2Nc2cccnc2)CC1 (stereo not drawn) | 151 | 4.52 (≈ 8.08 µM) | 0.03 (≈ 0.0536 µM) |  |
| CN1CCC(/N=c2\cc3n(-c4ccc(OC(F)(F)F)cc4)c4ccccc4nc-3cc2Nc2cccnc2)CC1 | 18 | 4.48 (≈ 8.23 µM) | 0.25 (≈ 0.459 µM) |  |
| CC(C)CN1CCC(/N=c2\cc3n(-c4ccc(OC(F)(F)F)cc4)c4ccccc4nc-3cc2Nc2cccnc2)CC1 | 93 | 5.6 (≈ 9.55 µM) | 0.06 (≈ 0.102 µM) |  |
| FC(F)(F)Oc1ccc(-n2c3c/c(=N\CCN4CCOCC4)c(Nc4cccnc4)cc-3nc3ccccc32)cc1 | 129 | 16.1 (≈ 28.8 µM) | 0.125 (≈ 0.223 µM) |  |
| FC(F)(F)c1ccc(-n2c3c/c(=N\C4CCOCC4)c(Nc4cccnc4)cc-3nc3ccccc32)cc1 | 512 | > 64 | 0.125 (≈ 0.242 µM) |  |
| COC1CCC(/N=c2\cc3n(-c4ccc(C(F)(F)F)cc4)c4ccccc4nc-3cc2Nc2cccnc2)CC1 (stereo not drawn) | 945 | 28.3 (≈ 52.2 µM) | 0.03 (≈ 0.0552 µM) |  |
| CN1CCC(/N=c2\cc3n(-c4ccc(C(F)(F)F)cc4)c4ccccc4nc-3cc2Nc2cccnc2)CC1 | 83 | 10.4 (≈ 19.6 µM) | 0.125 (≈ 0.236 µM) |  |
| CC(C)CN1CCC(/N=c2\cc3n(-c4ccc(C(F)(F)F)cc4)c4ccccc4nc-3cc2Nc2cccnc2)CC1 | 450 | 27 (≈ 47.3 µM) | 0.06 (≈ 0.105 µM) |  |
| FC(F)(F)c1ccc(-n2c3c/c(=N\CCN4CCOCC4)c(Nc4cccnc4)cc-3nc3ccccc32)cc1 | 159 | 19.9 (≈ 36.5 µM) | 0.125 (≈ 0.23 µM) |  |
| Brc1ccc(-n2c3c/c(=N\C4CCOCC4)c(Nc4cccnc4)cc-3nc3ccccc32)cc1 | 27 | 4.48 (≈ 8.51 µM) | 0.163 (≈ 0.31 µM) |  |
| COC1CCC(/N=c2\cc3n(-c4ccc(Br)cc4)c4ccccc4nc-3cc2Nc2cccnc2)CC1 (stereo not drawn) | 30 | 1.88 (≈ 3.39 µM) | 0.062 (≈ 0.112 µM) |  |
| COc1ncccc1Nc1cc2nc3ccccc3n(-c3ccc(Cl)cc3)c-2c/c1=N\C(C)C | 2133 | > 64 | 0.03 (≈ 0.0638 µM) |  |
| Cc1ncccc1Nc1cc2nc3ccccc3n(-c3ccc(Cl)cc3)c-2c/c1=N\C(C)C | 1164 | > 64 | 0.055 (≈ 0.121 µM) |  |
| Cc1ncccc1Nc1cc2nc3ccccc3n(-c3ccc(Cl)cc3)c-2c/c1=N\C1CCOCC1 | 163 | 27.4 (≈ 55.3 µM) | 0.168 (≈ 0.339 µM) |  |
